Consider ten compounds from ChEMBL document CHEMBL4152354, “A reusable magnetic nickel nanoparticle based catalyst for the aqueous synthesis of diverse heterocycles and their evaluation as potential anti-bacterial agent” (2018).

The structures appear in SMILES notation. In brackets after ≈: the same amount, converted by molar mass.

Holding throughout (format): functional
One test has as its system Streptococcus pyogenes. Briefly: Antibacterial activity against Streptococcus pyogenes MTCC 1925 assessed as zone of inhibition at 100 uL after 24 hrs by agar well-diffusion method. In short, it runs like this: (§1)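 Mueller-Hinton agar plates swabbed with a bacterial suspension adjusted to 1.5×10^8 CFU/ml. Each 5 mm well received 100 µl of compound, and plates were incubated at 37°C for 24 h. Chloramphenicol (30 mcg) was the positive control and DMSO the negative control. Inhibition zones around wells were measured manually, in triplicate.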
Background: In agar diffusion tests the substance spreads into inoculated agar from a disc or well.

For a further test, the system named is Salmonella enterica. As to the kind of experiment: Antibacterial activity against Salmonella enterica MTCC 735 assessed as zone of inhibition at 100 uL after 24 hrs by agar well-diffusion method.
Another test concerns Escherichia coli. As to the kind of experiment: Antibacterial activity against Escherichia coli MTCC 730 assessed as zone of inhibition at 100 uL after 24 hrs by agar well-diffusion method. The gist of the method: as §1
In test [1] the test system is Bacillus cereus. As to the kind of experiment: Antibacterial activity against Bacillus cereus MTCC 430 assessed as zone of inhibition at 100 uL after 24 hrs by agar well-diffusion method. In short, it runs like this: as §1
Test [2] has as its system Klebsiella pneumoniae. As to the kind of experiment: Antibacterial activity against Klebsiella pneumoniae MTCC 109 assessed as zone of inhibition at 100 uL after 24 hrs by agar well-diffusion method. In short, it runs like this: as §1
Test [3] relates to Bacillus cereus. Briefly: Antibacterial activity against Bacillus cereus MTCC 430 after 18 hrs by TTC staining based broth microdilution method. Conditions: MTCC 430, 18 h. The gist of the method: (§2)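 Broth microdilution in Mueller-Hinton broth. 50 µl of inoculum from a 0.5 McFarland suspension was added to 50 µl of compound, giving final concentrations of 0.024–400 mg/ml in DMSO. Sealed plates were incubated at 37°C for 18 h, then 50 µl of 0.5% TTC was added for 1 h in the dark. MIC was the lowest concentration with no visible growth (well stays clear). Triplicate; mean ± SD.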

Test [4] has as its system Klebsiella pneumoniae. Briefly: Antibacterial activity against Klebsiella pneumoniae MTCC 109 after 18 hrs by TTC staining based broth microdilution method. To be noted: MTCC 109, 18 h. The gist of the method:
as §2
A general note: Broth dilution looks for growth in wells or tubes with falling amounts of substance.

In general, MIC refers to the smallest concentration in the dilution series that meets the test's criterion for growth inhibition. Higher therefore signals a less susceptible organism. In the case of `COc1ccc(C(c2c(C)[nH][nH]c2=O)C2C(=O)NC(=O)NC2=O)cc1OC` (stereo not given), the inhibition zone (IZ) turned out to be 17 mm in the test with Streptococcus pyogenes; 10 mm with Salmonella enterica; 16 mm with Escherichia coli; 15 mm in the test with Bacillus cereus [1]; 21 mm in the test on Klebsiella pneumoniae [2]. The figures for the MIC against Bacillus cereus [3] and against Klebsiella pneumoniae [4] were 780 µg/mL (≈ 2080 µM) and 390 µg/mL (≈ 1040 µM), respectively.

With `COc1cc(C(c2c(C)[nH][nH]c2=O)C2C(=O)NC(=O)NC2=O)ccc1O` (stereo not given), the inhibition zone (IZ) was 16 mm with Streptococcus pyogenes; 10 mm in the test on Salmonella enterica; 17 mm in the test on Escherichia coli; 20 mm with Bacillus cereus [1]; 16 mm with Klebsiella pneumoniae [2]. Besides, the MIC was determined as 390 µg/mL (≈ 1080 µM) in the test on Bacillus cereus [3] and 780 µg/mL (≈ 2160 µM) against Klebsiella pneumoniae [4].

As to `O=c1oc2ccccc2c(O)c1C(c1ccc(O)cc1)c1c(O)c2ccccc2oc1=O`, the inhibition zone (IZ) in the test on Streptococcus pyogenes, with Salmonella enterica, in the test on Escherichia coli, with Bacillus cereus [1] and with Klebsiella pneumoniae [2] was 10 mm in each case. Also, the MIC in the test with Bacillus cereus [3] is 6250 µg/mL (≈ 14600 µM); against Klebsiella pneumoniae [4], 3120 µg/mL (≈ 7280 µM).

For `O=c1oc2ccccc2c(O)c1C(c1ccc([N+](=O)[O-])cc1)c1c(O)c2ccccc2oc1=O`, the inhibition zone (IZ) was 15 mm in the test with Streptococcus pyogenes; 11 mm with Salmonella enterica; 13 mm with Escherichia coli; 16 mm in the test with Bacillus cereus [1]; 19 mm in the test on Klebsiella pneumoniae [2]. Moreover, the MIC in the test with Bacillus cereus [3] turned out to be 780 µg/mL (≈ 1710 µM); against Klebsiella pneumoniae [4], 390 µg/mL (≈ 853 µM).

Turning to `O=c1oc2ccccc2c(O)c1C(c1ccccc1)c1c(O)c2ccccc2oc1=O`, the inhibition zone (IZ) in the test on Streptococcus pyogenes worked out at 23 mm; in the test on Salmonella enterica it was 10 mm; with Escherichia coli it was 17 mm; in the test on Bacillus cereus [1] it was 20 mm; with Klebsiella pneumoniae [2] it was 21 mm. Also, the MIC against Bacillus cereus [3] and against Klebsiella pneumoniae [4] was 190 µg/mL (≈ 461 µM) each time.

As to `Cc1[nH][nH]c(=O)c1C(c1ccc(Br)cc1)C1C(=O)NC(=O)NC1=O` (stereo not given), the inhibition zone (IZ) was determined as 17 mm in the test with Streptococcus pyogenes; 10 mm in the test on Salmonella enterica; 15 mm in the test on Escherichia coli; 15 mm in the test on Bacillus cereus [1]; 15 mm in the test on Klebsiella pneumoniae [2]. Besides, the MIC with Bacillus cereus [3] and against Klebsiella pneumoniae [4] was 780 µg/mL (≈ 1980 µM) in each case.

Turning to `Cc1[nH][nH]c(=O)c1C(c1ccccc1[N+](=O)[O-])C1C(=O)NC(=O)NC1=O` (stereo not given), the inhibition zone (IZ) was 12 mm in the test on Streptococcus pyogenes; 10 mm in the test with Salmonella enterica; 11 mm in the test with Escherichia coli; 14 mm in the test on Bacillus cereus [1]; 13 mm in the test with Klebsiella pneumoniae [2]. Moreover, the MIC with Bacillus cereus [3] came out at 6250 µg/mL (≈ 17400 µM); in the test on Klebsiella pneumoniae [4], 3120 µg/mL (≈ 8680 µM).

Regarding `O=c1oc2ccccc2c(O)c1C(c1cccc(F)c1)c1c(O)c2ccccc2oc1=O`, the inhibition zone (IZ) with Streptococcus pyogenes amounted to 21 mm; in the test with Salmonella enterica it was 12 mm; with Escherichia coli it was 18 mm; with Bacillus cereus [1] it was 15 mm; in the test with Klebsiella pneumoniae [2], 21 mm. For the same compound, the MIC against Bacillus cereus [3] came out at 780 µg/mL (≈ 1810 µM); against Klebsiella pneumoniae [4], 390 µg/mL (≈ 906 µM).

Regarding `O=c1oc2ccccc2c(O)c1C(c1ccccc1Cl)c1c(O)c2ccccc2oc1=O`, the inhibition zone (IZ) with Streptococcus pyogenes is 22 mm; in the test with Salmonella enterica, 10 mm; with Escherichia coli, 18 mm; in the test with Bacillus cereus [1], 11 mm; in the test on Klebsiella pneumoniae [2], 24 mm. The MIC against Bacillus cereus [3] was 3120 µg/mL (≈ 6980 µM); against Klebsiella pneumoniae [4] it was 190 µg/mL (≈ 425 µM).

For `O=c1oc2ccccc2c(O)c1C(c1ccco1)c1c(O)c2ccccc2oc1=O`, the inhibition zone (IZ) in the test on Streptococcus pyogenes amounted to 18 mm; in the test on Salmonella enterica it was 11 mm; in the test on Escherichia coli, 15 mm; in the test on Bacillus cereus [1], 14 mm; in the test with Klebsiella pneumoniae [2], 17 mm. Further, the MIC came out at 3120 µg/mL (≈ 7750 µM) against Bacillus cereus [3] and 780 µg/mL (≈ 1940 µM) in the test on Klebsiella pneumoniae [4].
